The test system of data set [1] is HEK293. The data set can be described thus: Inhibition of C-terminal halo-tagged S100A4 C81S mutant-nanoluc-fused NMII interaction (unknown origin) expressed in HEK293 cells using nano-glo as substrate incubated for 24 hrs by Nano-bret assay. Format: cell-based. As to conditions: Homo sapiens. The procedure, abridged: (§1)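 S100A4 wild-type or C81S construct co-expressed with NMII fusion in HEK293 cells, run in parallel. Inhibitors given at a single 30 μM for 24 h with HaloTag 618 ligand in phenol-red-free 4% serum medium. NanoGlo substrate added. Background-corrected 618/460 nm BRET ratio compared with DMSO-treated cells.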

Data set [2] has as its system HEK293. The data set can be described thus: Inhibition of wild type C-terminal halo-tagged S100A4-nanoluc-fused NMII interaction (unknown origin) expressed in HEK293 cells using nano-glo as substrate incubated for 24 hrs by Nano-bret assay. Format: cell-based. Conditions: Homo sapiens.
Data set [3] in a line: Inhibition of S100A4-NMII interaction (unknown origin) by HTRF analysis. More on the design: species or system Homo sapiens. A digest of the protocol: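 TR-FRET peptide-displacement assays run in parallel: S100A4 with MPN (NMII-mimicking) peptide, and S100A11 with AnII-mimicking peptide, both with 1 mM calcium. IC50 fitted from percentage inhibition against solvent controls.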

In a further data set the target is Protein S100-A4 (Homo sapiens, UniProt P26447). The data set is described as follows: Inhibition of S100A4 (unknown origin) in presence of GSH by HTRF analysis. For orientation: In TR-FRET formats the signal depends on donor and acceptor labels being close together.
Sequence of Protein S100-A4 (P26447 whole entry): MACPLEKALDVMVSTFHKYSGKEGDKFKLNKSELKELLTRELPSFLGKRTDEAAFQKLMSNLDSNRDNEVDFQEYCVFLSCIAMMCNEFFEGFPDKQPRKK
The next data set relates to HeLa. The data set can be described thus: Inhibition of cell migration in human HeLa cells assessed as reduction in wound healing at 8 uM incubated for 36 hrs by incucyte live-cell imager. Format: functional, cell-based. A digest of the protocol: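 HeLa or A549 cells seeded in collagen-coated 96-well plates to near confluency. Monolayer scratched, then medium replaced with medium containing various inhibitor concentrations. Plates imaged every 2 h for 36 h in an Incucyte. Wound area measured with an image-analysis wound healing tool.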

Data set [4] relates to HEK293. The data set is described as follows: Inhibition of C-terminal halo-tagged S100A4 C81S mutant-nanoluc-fused NMII interaction (unknown origin) expressed in HEK293 cells using nano-glo as substrate incubated for 24 hrs by Nano-bret assay relative to control. Format: cell-based. As to conditions: Homo sapiens, dose or concentration not given here. The procedure, abridged:
as §1

For the next data set, the species on record is Homo sapiens. The data set can be described thus: Inhibition of S100A11-AN2 interaction (unknown origin) by HTRF analysis. A digest of the protocol:
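TR-FRET peptide-displacement assays run in parallel: S100A4 with MPN (NMII-mimicking) peptide, and S100A11 with AnII-mimicking peptide, both with 1 mM calcium. Duplicate dose-response in two independent experiments; top concentration 100 μM or 48.75 μM depending on series. IC50 fitted from percentage inhibition against solvent controls.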

Data set [5] can be described thus: Aqueous solubility of compound in PBS buffer at pH 7.4. Format: physicochemical. The procedure, abridged: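 Aqueous solubility measured in PBS pH 7.4 by an outside contract laboratory.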
Data set [6] in a line: Permeability of compound in MDCK-MDR1 cells. Format: ADME, cell-based, Canis lupus familiaris. Conditions: dog. The procedure, abridged:
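Permeability and P-gp efflux measured by transit across MDCK-MDR1 cell monolayers by an outside contract laboratory.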

The structures appear in SMILES notation. The source made the active and inactive calls. The rule behind the calls is not given here.

This note sets out measurements from ChEMBL document CHEMBL6078633, “Covalent Inhibitors of S100A4 Block the Formation of a Pro-Metastasis Non-Muscle Myosin 2A Complex” (J Med Chem, 2024).

In the case of `O=C(Nc1cccc(Cl)c1)[C@H]1C[C@H](c2ccccc2)CN1C(=O)CCl`, the inhibition entry with HEK293 [1], with HEK293 [2] and in the data set on HeLa was “Active” throughout. Also, the IC50 in data set [3] amounted to 2.9 µM; at Protein S100-A4, 4.62 µM. In the data set on HEK293 [4], the inhibition is < 60%.
For `O=C(NC1CCCc2ccccc21)[C@H]1C[C@H](c2ccccc2)CN1C(=O)CCl` (some centres not stated), the inhibition entry in the data set listed under Homo sapiens was “inactive”. Besides, the inhibition result in the data set on HEK293 [1], in the data set on HEK293 [2] and in the data set on HeLa was “Active” each time. The solubility entry in data set [5] was “soluble”. The permeability result in [6] is “Permeable”. Besides, the inhibition in the data set with HEK293 [4] was < 60%.
With `Cc1ccc(S(=O)(=O)/C=C/C#N)cc1`, the IC50 at Protein S100-A4 was > 20 µM.
`CN1CCCC(NC(=O)[C@H]2C[C@H](c3ccccc3)CN2C(=O)CCl)C1=O` (some centres not stated): the inhibition entry in the data set filed under Homo sapiens is “inactive”. For the same molecule, the half-inhibitory concentration (IC50) in data set [3] was < 1 µM.
Taken in the same sequence, the figures for `COc1cccc(N2CC(NC(=O)[C@H]3C[C@H](c4ccccc4)CN3C(=O)CCl)CC2=O)c1` (some centres not stated) were “inactive” and < 1 µM.
For the molecule `O=C1Nc2ccccc2C1NC(=O)[C@H]1C[C@H](c2ccccc2)CN1C(=O)CCl` (some centres not stated), the inhibition result in the data set filed under Homo sapiens was “inactive”. For the same molecule, in [3], the IC50 is < 1 µM.
With `N#CCc1ccc(NC(=O)[C@H]2C[C@H](c3ccccc3)CN2C(=O)CCl)cc1`, the inhibition result in the data set listed under Homo sapiens was “inactive”. Moreover, the half-maximal inhibitory concentration (IC50) in data set [3] is < 1 µM.

The term inhibition denotes the relative decrease from the control value, in per cent. The IC50 is the midpoint of a concentration-inhibition curve.
